Activity calls are given as the source filed them. No cut-off for these calls is given here.
Experiments:
[1] = biological target: NAD-dependent protein deacylase sirtuin-5, mitochondrial (Homo sapiens, UniProt Q9NXA8); assay: Inhibition of SIRT5 using ZK(suc)A substrate after 1 hr by homogeneous fluorescence assay
Summary of the method: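 Recombinant Sirt5 reacted with 200 µM succinyl-lysine AMC substrate ZK(s)A and 500 µM NAD+ in pH 8.0 Tris buffer (130 mM NaCl, 3 mM KCl, 1 mM MgCl2, 0.1% PEG8000) with DMSO <2%. Ran 1 h at 37 °C, then trypsin for 2 min at 37 °C. Conversion without inhibitor set to 4–10%. Inhibition calculated against DMSO control, at least two independent runs; IC50 from curve fit.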

[2] = biological target: T1, NAD-dependent protein deacetylase sirtuin-2 (Homo sapiens) (UniProt Q8IXJ6); assay: Inhibition of recombinant SIRT2 using ZMAL substrate at 50 uM after 4 hrs by homogeneous fluorescence assay
T1 sequence (whole entry): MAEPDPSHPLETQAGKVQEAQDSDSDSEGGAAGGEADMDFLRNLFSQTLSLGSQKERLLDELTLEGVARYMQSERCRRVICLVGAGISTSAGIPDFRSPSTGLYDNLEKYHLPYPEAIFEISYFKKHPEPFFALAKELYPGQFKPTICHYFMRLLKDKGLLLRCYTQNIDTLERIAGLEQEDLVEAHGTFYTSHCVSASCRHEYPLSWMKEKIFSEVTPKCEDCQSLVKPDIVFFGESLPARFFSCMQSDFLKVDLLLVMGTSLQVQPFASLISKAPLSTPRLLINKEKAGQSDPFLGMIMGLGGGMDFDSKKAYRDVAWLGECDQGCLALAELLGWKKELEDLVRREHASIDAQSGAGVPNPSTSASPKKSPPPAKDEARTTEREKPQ
Summary of the method: (§1)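 Recombinant Sirt1, Sirt2 or Sirt3 incubated with 10.5 µM ZMAL and 500 µM NAD+ in pH 8.0 Tris buffer (137 mM NaCl, 2.7 mM KCl, 1 mM MgCl2) containing 5% DMSO. Ran 4 h at 37 °C, then trypsin developer with 8 mM nicotinamide for 20 min at 37 °C. Fluorescence at Ex 390/Em 460 nm. Conversion without inhibitor held at 10–30%. Inhibition calculated versus DMSO control, at least three independent runs; IC50 by curve fitting.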

[3] = biological target: T2, NAD-dependent protein deacetylase sirtuin-1 (Homo sapiens, UniProt Q96EB6); assay: Inhibition of recombinant SIRT1 using ZMAL substrate after 4 hrs by homogeneous fluorescence assay
T2 sequence (Q96EB6 whole entry): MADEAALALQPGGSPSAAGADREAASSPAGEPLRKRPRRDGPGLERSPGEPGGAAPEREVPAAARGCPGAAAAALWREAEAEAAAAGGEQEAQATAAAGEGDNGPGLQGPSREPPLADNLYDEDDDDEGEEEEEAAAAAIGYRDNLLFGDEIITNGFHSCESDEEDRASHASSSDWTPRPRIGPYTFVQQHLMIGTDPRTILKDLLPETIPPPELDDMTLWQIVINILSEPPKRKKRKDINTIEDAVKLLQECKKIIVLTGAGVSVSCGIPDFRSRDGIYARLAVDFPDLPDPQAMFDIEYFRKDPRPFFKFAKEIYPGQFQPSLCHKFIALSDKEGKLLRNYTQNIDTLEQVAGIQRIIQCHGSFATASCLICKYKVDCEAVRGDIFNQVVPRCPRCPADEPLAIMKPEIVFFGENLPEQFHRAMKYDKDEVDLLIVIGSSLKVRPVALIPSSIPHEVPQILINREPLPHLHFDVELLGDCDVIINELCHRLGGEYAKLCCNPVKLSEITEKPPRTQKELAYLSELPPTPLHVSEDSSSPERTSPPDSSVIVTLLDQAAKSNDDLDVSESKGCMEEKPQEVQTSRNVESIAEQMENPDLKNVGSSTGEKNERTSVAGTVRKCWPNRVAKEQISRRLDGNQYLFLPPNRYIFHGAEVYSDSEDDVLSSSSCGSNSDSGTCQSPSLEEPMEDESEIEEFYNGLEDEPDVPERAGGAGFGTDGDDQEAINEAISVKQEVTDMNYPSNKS

[4] = biological target: T3, NAD-dependent protein deacetylase sirtuin-3, mitochondrial (Homo sapiens) (UniProt Q9NTG7); assay: Inhibition of recombinant SIRT3 using ZMAL substrate at 50 uM after 4 hrs by homogeneous fluorescence assay; summary of the method: as §1
T3 sequence (whole entry): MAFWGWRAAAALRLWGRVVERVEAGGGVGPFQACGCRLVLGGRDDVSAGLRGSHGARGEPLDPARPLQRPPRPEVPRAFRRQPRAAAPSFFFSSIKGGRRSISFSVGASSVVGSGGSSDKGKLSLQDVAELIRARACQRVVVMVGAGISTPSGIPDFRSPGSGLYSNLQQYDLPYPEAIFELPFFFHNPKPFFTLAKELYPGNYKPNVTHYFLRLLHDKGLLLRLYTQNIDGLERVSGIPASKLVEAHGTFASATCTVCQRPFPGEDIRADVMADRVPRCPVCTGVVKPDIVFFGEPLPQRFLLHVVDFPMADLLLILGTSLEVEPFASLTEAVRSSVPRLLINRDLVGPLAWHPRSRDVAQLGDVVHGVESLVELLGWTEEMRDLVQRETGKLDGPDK

[5] = biological target: T4, NAD-dependent protein deacetylase sirtuin-2 (Homo sapiens, UniProt Q8IXJ6); assay: Inhibition of recombinant SIRT2 using ZMAL substrate after 4 hrs by homogeneous fluorescence assay
T4 sequence (Q8IXJ6 whole entry): T1 sequence (whole entry)

[6] = biological target: T5, NAD-dependent protein deacetylase sirtuin-3, mitochondrial (Homo sapiens, UniProt Q9NTG7); assay: Inhibition of recombinant SIRT3 using ZMAL substrate after 4 hrs by homogeneous fluorescence assay
T5 sequence (Q9NTG7 whole entry): T3 sequence (whole entry)

Sequence of NAD-dependent protein deacylase sirtuin-5, mitochondrial (Q9NXA8 whole entry): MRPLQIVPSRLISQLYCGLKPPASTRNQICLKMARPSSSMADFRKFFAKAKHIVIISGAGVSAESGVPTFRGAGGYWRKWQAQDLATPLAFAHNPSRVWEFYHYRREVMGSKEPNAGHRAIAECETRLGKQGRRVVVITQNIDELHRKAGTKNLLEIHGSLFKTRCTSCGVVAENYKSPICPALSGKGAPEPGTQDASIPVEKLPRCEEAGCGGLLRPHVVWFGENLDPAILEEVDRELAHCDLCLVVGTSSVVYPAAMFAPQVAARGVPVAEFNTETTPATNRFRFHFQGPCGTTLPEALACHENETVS

**Q.** What does the source list for `O=C1NC(=S)NC(=O)C1=Cc1cn(Cc2ccccc2)c2ccccc12`?
**A.** IC50 ([1]; read-out: IC50): 16.6 µM; inhibition [2]: 20%; IC50 ([3]; read-out: IC50): 28.4 µM

**Q.** For `O=c1[nH]c(=S)[nH]c(-c2ccccc2)c1Cc1c(O)ccc2ccccc12` [CAMBINOL], which IC50 ([1]; read-out: IC50) is on record?
**A.** 42.5 µM

**Q.** Which results are given for `CCN1C(=O)/C(=C/c2c[nH]c3ccccc23)C(=O)NC1=S`?
**A.** IC50 ([1]; read-out: IC50): 55.9 µM; inhibition [4]: inactive; inhibition [2]: 10%; IC50 ([3]; read-out: IC50): 89.3 µM

**Q.** How did the IC50 [5] turn out when `Cc1ccc(C(=O)Nc2ccc(S(=O)(=O)O)c3cc(S(=O)(=O)O)cc(S(=O)(=O)O)c23)cc1NC(=O)c1cccc(NC(=O)Nc2cccc(C(=O)Nc3cc(C(=O)Nc4ccc(S(=O)(=O)O)c5cc(S(=O)(=O)O)cc(S(=O)(=O)O)c45)ccc3C)c2)c1` [SURAMIN] was run?
**A.** 1.1 µM

**Q.** What about the IC50 [6] of the same compound?
**A.** Not Active

**Q.** Which IC50 ([1]; read-out: IC50) does the source give for `O=C1NC(=S)NC(=O)C1=Cc1ccc(-c2ccccc2)cc1` here?
**A.** 30 µM

**Q.** And the IC50 ([6]; read-out: IC50)?
**A.** 40.3 µM

**Q.** And the IC50 ([3]; read-out: IC50)?
**A.** 50.5 µM

**Q.** For `O=C1NC(=S)NC(=O)C1=Cc1ccc(-c2cccc(Cl)c2Cl)o1`, which IC50 ([1]; read-out: IC50) is on record?
**A.** 3.6 µM

**Q.** What about the IC50 [5] of the same compound?
**A.** 10.4 µM

**Q.** What about the inhibition [4] of the same compound?
**A.** 30%

**Q.** And the IC50 ([3]; read-out: IC50)?
**A.** 3.4 µM

**Q.** What does the source list for `O=C1NC(=S)NC(=O)C1=Cc1ccc(OCc2ccccc2)cc1`?
**A.** IC50 ([1]; read-out: IC50): 12.6 µM; IC50 [5]: 9.8 µM; IC50 ([3]; read-out: IC50): 10.5 µM

**Q.** Which IC50 [1] does the source give for `NC(=O)C1CCCc2c1[nH]c1ccc(Cl)cc21` (stereo not given) here?
**A.** Not Active

**Q.** What does the source list for `CCN1C(=O)/C(=C/c2ccc(OCc3ccccc3)cc2)C(=O)NC1=S`?
**A.** IC50 ([1]; read-out: IC50): 12.9 µM; IC50 [5]: 14.4 µM; inhibition [4]: 25%; IC50 ([3]; read-out: IC50): 53.2 µM

**Q.** Which IC50 ([1]; read-out: IC50) does the source give for `CN1C(=O)/C(=C/c2ccc(OCc3ccccc3)cc2)C(=O)NC1=S` here?
**A.** 17.8 µM

**Q.** And the IC50 [5]?
**A.** 10 µM

**Q.** What about the inhibition [4] of the same compound?
**A.** 22%

**Q.** And the IC50 ([3]; read-out: IC50)?
**A.** 56.5 µM

**Q.** Which IC50 ([1]; read-out: IC50) does the source give for `O=C1NC(=S)NC(=O)C1=Cc1ccc(OCc2ccc(Br)cc2)cc1` here?
**A.** 6.2 µM

**Q.** What about the IC50 [5] of the same compound?
**A.** 3.4 µM

**Q.** And the IC50 ([3]; read-out: IC50)?
**A.** 9.9 µM

**Q.** With `CS(=O)(=O)O.Cn1cc(C2=C(c3cn(CCCSC(=N)N)c4ccccc34)C(=O)NC2=O)c2ccccc21` as the compound, how does the IC50 [1] read?
**A.** Not Active

**Q.** `COc1ccc2c(C=C3C(=O)NC(=S)NC3=O)cccc2c1` was tested. Which IC50 ([1]; read-out: IC50) did it give?
**A.** 22.4 µM

**Q.** What about the IC50 [5] of the same compound?
**A.** 11.7 µM

**Q.** What about the IC50 ([3]; read-out: IC50) of the same compound?
**A.** 6 µM

**Q.** How did the IC50 ([1]; read-out: IC50) turn out when `CC(NC(=O)c1ccccc1/N=C/c1c(O)ccc2ccccc12)c1ccccc1` (stereo not given) [SIRTINOL] was run?
**A.** 48.9 µM

**Q.** What about the inhibition [4] of the same compound?
**A.** 24%

**Q.** How did the IC50 ([1]; read-out: IC50) turn out when `O=C1NC(=S)NC(=O)C1=Cc1c[nH]c2ccccc12` was run?
**A.** 46.5 µM

**Q.** And the IC50 [5]?
**A.** 20.3 µM

**Q.** And the inhibition [4]?
**A.** 14%

**Q.** And the IC50 ([3]; read-out: IC50)?
**A.** 5.9 µM

**Q.** Which IC50 ([1]; read-out: IC50) does the source give for `COc1cc(C=C2C(=O)NC(=S)NC2=O)ccc1OCc1ccccc1Cl` here?
**A.** 12.4 µM

**Q.** And the IC50 [5]?
**A.** 7.5 µM

**Q.** And the IC50 ([3]; read-out: IC50)?
**A.** 6.7 µM

**Q.** How did the IC50 ([1]; read-out: IC50) turn out when `CC(C)c1ccc(C=C2C(=O)NC(=S)NC2=O)cc1` was run?
**A.** 39.4 µM

**Q.** What about the IC50 [5] of the same compound?
**A.** 14.7 µM

**Q.** And the inhibition [4]?
**A.** 13%

**Q.** What about the IC50 ([3]; read-out: IC50) of the same compound?
**A.** 12.4 µM

**Q.** `C=CCN1C(=O)/C(=C/c2ccc(-c3cccc(Cl)c3Cl)o2)C(=O)NC1=S` was tested. Which IC50 ([1]; read-out: IC50) did it give?
**A.** 2.3 µM

**Q.** And the IC50 [5]?
**A.** 9.7 µM

**Q.** What about the inhibition [4] of the same compound?
**A.** 41%

**Q.** What about the IC50 ([3]; read-out: IC50) of the same compound?
**A.** 5.3 µM

**Q.** What does the source list for `CN1C(=O)/C(=C/c2c[nH]c3ccccc23)C(=O)NC1=S`?
**A.** IC50 ([1]; read-out: IC50): 27 µM; inhibition [4]: 17%; inhibition [2]: 20%; IC50 ([3]; read-out: IC50): 42.4 µM

**Q.** For `C=CCN1C(=O)/C(=C/c2ccc(OCc3ccccc3)cc2)C(=O)NC1=S`, which IC50 ([1]; read-out: IC50) is on record?
**A.** 67.3 µM

**Q.** And the inhibition [4]?
**A.** 13%

**Q.** And the inhibition [2]?
**A.** inactive

**Q.** What about the IC50 ([3]; read-out: IC50) of the same compound?
**A.** 36.8 µM

**Q.** For `O=C1CC(c2ccccc2)c2c(ccc3cc(Br)ccc23)O1` (stereo not given), which IC50 [1] is on record?
**A.** Not Active

**Q.** And the IC50 [5]?
**A.** 1 µM

**Q.** What about the IC50 [6] of the same compound?
**A.** Not Active

**Q.** And the IC50 [3]?
**A.** Not Active

— ChEMBL document CHEMBL2203031, “Inhibitors of the NAD(+)-Dependent Protein Desuccinylase and Demalonylase Sirt5” (ACS Med Chem Lett, 2012)
